Here are results for 16 molecules from ChEMBL document CHEMBL3045650, “Design, synthesis, and 3D-QSAR analysis of novel 1,3,4-oxadiazol-2(3H)-ones as protoporphyrinogen oxidase inhibitors” (J Agric Food Chem, 2010).

One may read the Ki as a dissociation constant, usually derived from enzyme kinetics or from competition with a known ligand.

In one test the test system is Digitaria sanguinalis. Put plainly: Post-emergence herbicidal activity against Digitaria sanguinalis (hairy crabgrass) assessed as growth inhibition at emulsified concentrate of 150 g/ai ha after 15 days by greenhouse test. The format is functional. In short, it runs like this: (§1)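 About 20 seeds sown 1–3 cm deep, grown at 15–30 °C and 50% RH. Monocot seedlings sprayed postemergence at the one-leaf stage with a 100 g/L emulsifiable concentrate (DMF/Tween-80) diluted in water, 150 g ai/ha. Untreated and solvent controls included. Visual rating at 15 days, three replicates.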

Test [1] has as its target T1, Protoporphyrinogen oxidase (Homo sapiens, UniProt P50336).
T1 sequence (P50336 whole entry): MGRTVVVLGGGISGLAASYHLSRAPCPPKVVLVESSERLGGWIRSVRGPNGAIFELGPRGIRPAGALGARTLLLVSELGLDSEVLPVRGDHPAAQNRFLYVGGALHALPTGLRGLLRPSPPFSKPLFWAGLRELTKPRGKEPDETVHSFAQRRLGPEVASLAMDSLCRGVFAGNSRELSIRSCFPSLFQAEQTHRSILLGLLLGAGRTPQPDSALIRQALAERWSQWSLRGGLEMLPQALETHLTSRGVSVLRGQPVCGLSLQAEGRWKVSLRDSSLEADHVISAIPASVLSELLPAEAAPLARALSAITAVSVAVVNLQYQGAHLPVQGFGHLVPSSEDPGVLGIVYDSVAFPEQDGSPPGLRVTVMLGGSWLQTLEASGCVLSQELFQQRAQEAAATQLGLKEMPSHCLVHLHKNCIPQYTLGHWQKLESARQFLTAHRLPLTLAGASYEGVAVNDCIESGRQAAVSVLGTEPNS
Put plainly: Inhibition of Homo sapiens (human) recombinant protoporphyrinogen oxidase expressed in Escherichia coli JM109 assessed as oxidation of protoporphyrinogen IX substrate by fluorescence assay.

A further test deals with Amaranthus retroflexus. Put plainly: Post-emergence herbicidal activity against Amaranthus retroflexus assessed as growth inhibition at emulsified concentrate of 150 g/ai ha after 15 days by greenhouse test. It counts as functional. In short, it runs like this: (§2)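 About 20 seeds sown 1–3 cm deep, grown at 15–30 °C and 50% RH. Dicot seedlings sprayed postemergence at the two-leaf stage with a 100 g/L emulsifiable concentrate (DMF/Tween-80) diluted in water, 150 g ai/ha. Untreated and solvent controls included. Visual rating at 15 days, three replicates.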

For the next test, the system named is Echinochloa crus-galli. Put plainly: Post-emergence herbicidal activity against Echinochloa crus-galli (barnyard grass) assessed as growth inhibition at emulsified concentrate of 150 g/ai ha after 15 days by greenhouse test. It counts as functional. In short, it runs like this: as §1
The next test concerns Brassica juncea. Put plainly: Post-emergence herbicidal activity against Brassica juncea assessed as growth inhibition at emulsified concentrate of 150 g/ai ha after 15 days by greenhouse test. It counts as functional. In short, it runs like this:
as §2

The next test concerns Poa annua. The experiment in a line: Post-emergence herbicidal activity against Poa annua assessed as growth inhibition at emulsified concentrate of 150 g/ai ha after 15 days by greenhouse test. It counts as functional. In a few lines: as §1
The subject of a further test is Eclipta prostrata. Put plainly: Post-emergence herbicidal activity against Eclipta prostrata assessed as growth inhibition at emulsified concentrate of 150 g/ai ha after 15 days by greenhouse test. It counts as functional. In a few lines:
as §2

Molecules are shown by their SMILES.

For the molecule `CCOC(=O)Sc1nc2cc(-n3nc(C(C)(C)C)oc3=O)c(Cl)cc2s1`, the “inhibition (INH)” value in the test on Digitaria sanguinalis is listed as 0%; in the test on Amaranthus retroflexus, 70%; in the test on Echinochloa crus-galli, 0%; with Brassica juncea, 70%; in the test on Poa annua, 0%; with Eclipta prostrata it was 40%. Also, the Ki in test [1] was 330 nM.

In the case of `CCOC(=O)CSc1nc2cc(-n3nc(C(C)(C)C)oc3=O)c(Cl)cc2s1`, the “inhibition (INH)” value in the test on Digitaria sanguinalis is 0%; with Amaranthus retroflexus, 70%; in the test on Echinochloa crus-galli it was 0%; with Brassica juncea, 50%; with Poa annua, 0%; in the test with Eclipta prostrata, 60%. In test [1], the Ki turned out to be 1010 nM.

With `CCOC(=O)C(C)(C)Sc1nc2cc(-n3nc(C(C)(C)C)oc3=O)c(Cl)cc2s1`, the “inhibition (INH)” value was found to be 0% in the test on Digitaria sanguinalis; 50% in the test on Amaranthus retroflexus; 0% with Echinochloa crus-galli; 60% with Brassica juncea; 0% in the test on Poa annua; 50% in the test on Eclipta prostrata. The Ki in test [1] was 1350 nM.

With `CCOC(=O)CCCSc1nc2cc(-n3nc(C(C)(C)C)oc3=O)c(Cl)cc2s1`, the “inhibition (INH)” value in the test on Digitaria sanguinalis was determined as 0%; with Amaranthus retroflexus it was 50%; in the test with Echinochloa crus-galli, 0%; in the test with Brassica juncea it was 0%; in the test on Poa annua it was 0%; with Eclipta prostrata, 0%. Besides, the Ki in test [1] is 2020 nM.

For the molecule `CCOC(=O)CSc1nc2cc(-n3nc(C(C)(C)C)oc3=O)c(Br)cc2s1`, the “inhibition (INH)” value in the test with Digitaria sanguinalis was found to be 0%; with Amaranthus retroflexus, 75%; with Echinochloa crus-galli it was 0%; with Brassica juncea it was 0%; in the test on Poa annua it was 0%; in the test with Eclipta prostrata, 0%. Also, the Ki in test [1] worked out at 6960 nM.

Consider `CCOC(=O)C(C)Sc1nc2cc(-n3nc(C(C)(C)C)oc3=O)c(Br)cc2s1` (configuration not stated), for which the “inhibition (INH)” value in the test on Digitaria sanguinalis is 0%; in the test on Amaranthus retroflexus, 70%; in the test on Echinochloa crus-galli, 0%; in the test with Brassica juncea, 0%; in the test with Poa annua, 0%; in the test on Eclipta prostrata, 60%. Besides, in test [1], the Ki is 8130 nM.

Regarding `CCOC(=O)CCSc1nc2cc(-n3nc(C(C)(C)C)oc3=O)c(Br)cc2s1`, the “inhibition (INH)” value with Digitaria sanguinalis stood at 0%; with Amaranthus retroflexus, 0%; in the test with Echinochloa crus-galli, 0%; in the test on Brassica juncea, 0%; with Poa annua, 0%; in the test on Eclipta prostrata, 30%. In addition, the inhibitory constant (Ki) in test [1] worked out at 1690 nM.

In the case of `C#CCSc1nc2cc(-n3nc(C(C)(C)C)oc3=O)c(Br)cc2s1`, the “inhibition (INH)” value in the test with Digitaria sanguinalis is 0%; in the test on Amaranthus retroflexus it was 40%; in the test on Echinochloa crus-galli, 0%; in the test with Brassica juncea, 40%; with Poa annua, 0%; with Eclipta prostrata, 40%. Also, in test [1], the Ki was 11100 nM.

Regarding `CCCOC(=O)CSc1nc2cc(-n3nc(C(C)(C)C)oc3=O)c(Br)cc2s1`, the “inhibition (INH)” value in the test with Digitaria sanguinalis is 0%; with Amaranthus retroflexus it was 50%; with Echinochloa crus-galli, 0%; in the test on Brassica juncea, 0%; in the test on Poa annua, 0%; in the test on Eclipta prostrata, 30%. For the same molecule, the Ki in test [1] worked out at 3100 nM.

As for `CC(C)OC(=O)CSc1nc2cc(-n3nc(C(C)(C)C)oc3=O)c(Br)cc2s1`, the “inhibition (INH)” value in the test with Digitaria sanguinalis is 0%; in the test with Amaranthus retroflexus it was 75%; in the test on Echinochloa crus-galli it was 0%; in the test on Brassica juncea, 0%; in the test with Poa annua it was 0%; in the test with Eclipta prostrata, 0%. Moreover, in test [1], the Ki worked out at 5970 nM.

With `CCCOC(=O)CSc1nc2cc(-n3nc(C(C)(C)C)oc3=O)c(Cl)cc2s1`, the “inhibition (INH)” value in the test on Digitaria sanguinalis was determined as 0%; in the test with Amaranthus retroflexus, 70%; with Echinochloa crus-galli it was 0%; in the test with Brassica juncea, 0%; with Poa annua, 0%; in the test on Eclipta prostrata it was 0%. Besides, the Ki in test [1] was 980 nM.

On to `CC(C)OC(=O)CSc1nc2cc(-n3nc(C(C)(C)C)oc3=O)c(Cl)cc2s1`, for which the “inhibition (INH)” value in the test on Digitaria sanguinalis is on record as 0%; with Amaranthus retroflexus it was 50%; in the test on Echinochloa crus-galli, 0%; with Brassica juncea it was 0%; in the test with Poa annua it was 0%; with Eclipta prostrata, 0%. In test [1], the Ki worked out at 2170 nM.

Turning to `C=CCSc1nc2cc(-n3nc(C(C)(C)C)oc3=O)c(Cl)cc2s1`, the “inhibition (INH)” value stood at 0% with Digitaria sanguinalis; 70% in the test on Amaranthus retroflexus; 0% in the test on Echinochloa crus-galli; 70% with Brassica juncea; 0% in the test with Poa annua; 60% in the test with Eclipta prostrata. Also, the Ki in test [1] came to 3110 nM.

On to `COC(=O)CSc1nc2cc(-n3nc(C(C)(C)C)oc3=O)c(Cl)cc2s1`, for which the “inhibition (INH)” value turned out to be 0% in the test on Digitaria sanguinalis; 70% in the test with Amaranthus retroflexus; 0% in the test with Echinochloa crus-galli; 0% in the test on Brassica juncea; 0% with Poa annua; 50% with Eclipta prostrata. The Ki in test [1] came to 1070 nM.

With `CC(C)(C)OC(=O)CSc1nc2cc(-n3nc(C(C)(C)C)oc3=O)c(Cl)cc2s1`, the “inhibition (INH)” value in the test on Digitaria sanguinalis is given as 0%; in the test with Amaranthus retroflexus, 40%; with Echinochloa crus-galli, 0%; with Brassica juncea, 50%; in the test on Poa annua, 0%; in the test on Eclipta prostrata it was 30%. Moreover, in test [1], the Ki is 840 nM.

In the case of `CC(C)(C)c1nn(-c2cc3nc(SCC=C(Cl)Cl)sc3cc2Cl)c(=O)o1`, the “inhibition (INH)” value is 0% with Digitaria sanguinalis; 70% in the test on Amaranthus retroflexus; 0% in the test on Echinochloa crus-galli; 70% in the test with Brassica juncea; 0% in the test with Poa annua; 40% in the test on Eclipta prostrata. For the same molecule, the Ki in test [1] was determined as 10200 nM.
